Results from ChEMBL document CHEMBL2086265, “Design of inhibitors of Helicobacter pylori glutamate racemase as selective antibacterial agents: incorporation of imidazoles onto a core pyrazolopyrimidinedione scaffold to improve bioavailabilty” (Bioorg Med Chem Lett, 2012).
≈ marks a conversion by molar mass, not a printed value.

Experiments:
[1] = Intrinsic clearance in human liver microsomes at 2 uM assessed per mg of protein; type: ADME, Microsome; conditions: read-out: CLH
Helicobacter pylori [2] = assay: Antibacterial activity against wild type Helicobacter pylori 055; type: functional
Glutamate racemase = target: T1, Glutamate racemase (Helicobacter pylori J99, UniProt Q9ZLT0); assay: Inhibition of Helicobacter pylori J99 glutamate racemase
T1 sequence (Q9ZLT0 whole entry): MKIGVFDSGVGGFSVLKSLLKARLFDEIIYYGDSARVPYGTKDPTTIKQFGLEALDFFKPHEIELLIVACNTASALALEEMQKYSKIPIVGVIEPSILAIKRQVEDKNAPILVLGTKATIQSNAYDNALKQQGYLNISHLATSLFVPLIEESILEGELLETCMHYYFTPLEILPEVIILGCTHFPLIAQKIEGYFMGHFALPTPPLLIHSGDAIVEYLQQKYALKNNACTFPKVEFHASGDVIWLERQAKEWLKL
Outline: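 The racemase was expressed from the murI gene of H. pylori J99 chromosomal DNA. IC50 was taken as the mean of duplicate determinations, using a method cited from earlier work.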

[3] = Intrinsic clearance in mouse liver microsomes at 2 uM assessed per mg of protein; type: ADME, Microsome; conditions: read-out: CLH
Helicobacter pylori [4] = assay: Ratio of MIC for wild type Helicobacter pylori 055 to MIC for AcrAB-TolC efflux pump-dificient Helicobacter pylori
Helicobacter pylori [5] = assay: Antibacterial activity against AcrAB-TolC efflux pump-dificient Helicobacter pylori; type: functional

Row | Compound | microsomal CLint at 2 µM [1] [µL/min/mg] | MIC (Helicobacter pylori [2]) [µg/mL] | IC50 (Glutamate racemase) [nM] | microsomal CLint at 2 µM [3] [µL/min/mg] | Ratio (Helicobacter pylori [4]) | MIC (Helicobacter pylori [5]) [µg/mL]
1 | C#CC(C)n1c(=O)c2c(-c3cncn3C)n(Cc3ccnc4ccc(Cl)cc34)nc2n(CC2CC2)c1=O (configuration not stated) | 21 | 8 (≈ 15.6 µM) | 460 | 65 | <=2 | 8 (≈ 15.6 µM)
2 | Cn1cnnc1-c1c2c(=O)n(C)c(=O)n(CC3CC3)c2nn1Cc1ccnc2ccc(Cl)cc12 | < 14 | 8 (≈ 16.8 µM) | 230 | 64 | – | –
3 | Cc1c[nH]nc1-c1c2c(=O)n(C)c(=O)n(CC3CC3)c2nn1Cc1ccnc2ccc(Cl)cc12 | 20 | 8 (≈ 16.8 µM) | 220 | > 100 | – | –
4 | Cc1nc[nH]c1-c1c2c(=O)n(C)c(=O)n(CC3CC3)c2nn1Cc1ccnc2ccc(Cl)cc12 | 92 | 32 (≈ 67.2 µM) | 900 | > 100 | – | –
5 | C=CCn1c(=O)c2c(-c3cncn3C)n(Cc3ccnc4ccc(Cl)cc34)nc2n(CC2CC2)c1=O | 25 | 1 (≈ 1.99 µM) | 56 | 49 | <=2 | 0.8 (≈ 1.59 µM)
6 | CCn1c(=O)c2c(-c3nc(C#N)cn3C)n(Cc3ccnc4ccc(Cl)cc34)nc2n(CC2CC2)c1=O | 51 | 2 (≈ 3.88 µM) | 180 | < 14 | <=2 | 2 (≈ 3.88 µM)
7 | C#CCn1c(=O)c2c(-c3nc(C#N)cn3C)n(Cc3ccnc4ccc(Cl)cc34)nc2n(CC2CC2)c1=O | < 14 | 1 (≈ 1.9 µM) | 89 | 28 | <=2 | 2 (≈ 3.81 µM)
8 | Cn1cc(C#N)cc1-c1c2c(=O)n(CC#CCN3CCOCC3)c(=O)n(CC3CC3)c2nn1Cc1ccnc2ccc(Cl)cc12 | > 100 | 16 (≈ 25.7 µM) | 51 | > 100 | – | 4 (≈ 6.42 µM)
9 | CC(C)n1c(=O)c2c(-c3cc(C#N)cn3C)n(Cc3ccnc4ccc(Cl)cc34)nc2n(CC2CC2)c1=O | 26 | 4 (≈ 7.58 µM) | 240 | > 100 | <=2 | 8 (≈ 15.2 µM)
10 | Cn1cc(C#N)cc1-c1c2c(=O)n(CC#CCO)c(=O)n(CC3CC3)c2nn1Cc1ccnc2ccc(Cl)cc12 | > 100 | 32 (≈ 57.8 µM) | 57 | > 100 | – | 16 (≈ 28.9 µM)
11 | Cn1cncc1-c1c2c(=O)n(CC#CCN3CCOCC3)c(=O)n(CC3CC3)c2nn1Cc1ccnc2ccc(Cl)cc12 | > 100 | 64 (≈ 107 µM) | 170 | > 100 | – | 16 (≈ 26.7 µM)
12 | Cn1cncc1-c1c2c(=O)n(CC#CCO)c(=O)n(CC3CC3)c2nn1Cc1ccnc2ccc(Cl)cc12 | > 100 | 64 (≈ 121 µM) | 54 | > 100 | – | 16 (≈ 30.2 µM)
13 | CC(C)Cn1c(=O)n(C)c(=O)c2c(-c3cc(C#N)cn3C)n(Cc3ccnc4ccc(Cl)cc34)nc21 | 94 | 4 (≈ 7.97 µM) | 86 | > 100 | – | –
14 | Cc1oc(C#N)cc1-c1c2c(=O)n(C)c(=O)n(CC3CC3)c2nn1Cc1ccnc2ccc(Cl)cc12 | 38 | 2 (≈ 3.99 µM) | 220 | 63 | <=2 | 2 (≈ 3.99 µM)
15 | Cn1cc(C#N)cc1-c1c2c(=O)n(CC#CCn3cncn3)c(=O)n(CC3CC3)c2nn1Cc1ccnc2ccc(Cl)cc12 | > 100 | 8 (≈ 13.2 µM) | 13 | > 100 | – | 16 (≈ 26.4 µM)
16 | Cn1cc(C#N)cc1-c1c2c(=O)n(CCO)c(=O)n(CC3CC3)c2nn1Cc1ccnc2ccc(Cl)cc12 | > 100 | 64 (≈ 121 µM) | 88 | > 100 | – | 16 (≈ 30.2 µM)
17 | Cn1cc(C#N)cc1-c1c2c(=O)n(CCn3ccnn3)c(=O)n(CC3CC3)c2nn1Cc1ccnc2ccc(Cl)cc12 | > 100 | 16 (≈ 27.5 µM) | 670 | > 100 | – | 16 (≈ 27.5 µM)
18 | CC(=O)c1cc(-c2c3c(=O)n(C)c(=O)n(CC4CC4)c3nn2Cc2ccnc3ccc(Cl)cc23)n(C)c1 | 19 | 3 (≈ 5.8 µM) | 39 | 53 | – | –
19 | CC#CCn1c(=O)c2c(-c3cncn3C)n(Cc3ccnc4ccc(Cl)cc34)nc2n(CC2CC2)c1=O | 47 | 8 (≈ 15.6 µM) | 63 | 44 | – | 2 (≈ 3.89 µM)
20 | C=CCn1c(=O)c2c(-c3cc(C#N)cn3C)n(Cc3ccnc4ccc(Cl)cc34)nc2n(CC2CC2)c1=O | 33 | 1.5 (≈ 2.85 µM) | 70 | 76 | <=2 | 1 (≈ 1.9 µM)

Row | Compound | microsomal CLint at 2 µM [1] [µL/min/mg] | MIC (Helicobacter pylori [2]) [µg/mL] | IC50 (Glutamate racemase) [nM] | microsomal CLint at 2 µM [3] [µL/min/mg] | Ratio (Helicobacter pylori [4]) | MIC (Helicobacter pylori [5]) [µg/mL]
21 | CCn1c(=O)c2c(-c3cc(C#N)cn3C)n(Cc3ccnc4ccc(Cl)cc34)nc2n(CC2CC2)c1=O | 25 | 0.75 (≈ 1.46 µM) | 70 | 17 | <=2 | 0.6 (≈ 1.17 µM)
22 | Cn1ncnc1-c1c2c(=O)n(C)c(=O)n(CC3CC3)c2nn1Cc1ccnc2ccc(Cl)cc12 | 32 | 8 (≈ 16.8 µM) | 810 | < 14 | – | 4 (≈ 8.39 µM)
23 | Cn1cc(C#N)nc1-c1c2c(=O)n(C)c(=O)n(CC3CC3)c2nn1Cc1ccnc2ccc(Cl)cc12 | < 14 | 4 (≈ 7.98 µM) | 87 | 87 | – | 2 (≈ 3.99 µM)
24 | Cn1cncc1-c1c2c(=O)n(C3CC3)c(=O)n(CC3CC3)c2nn1Cc1ccnc2ccc(Cl)cc12 | < 14 | 8 (≈ 15.9 µM) | 79 | 6 | – | 2 (≈ 3.98 µM)
25 | Cn1cc(C#N)cc1-c1c2c(=O)n(CC#CCn3cccn3)c(=O)n(CC3CC3)c2nn1Cc1ccnc2ccc(Cl)cc12 | > 100 | 8 (≈ 13.2 µM) | 120 | > 100 | – | 4 (≈ 6.62 µM)
26 | C#CC(C)n1c(=O)c2c(-c3cc(C#N)cn3C)n(Cc3ccnc4ccc(Cl)cc34)nc2n(CC2CC2)c1=O (configuration not stated) | 91 | 2 (≈ 3.72 µM) | 160 | > 100 | <=2 | 8 (≈ 14.9 µM)
27 | Cc1cc(C#N)oc1-c1c2c(=O)n(C)c(=O)n(CC3CC3)c2nn1Cc1ccnc2ccc(Cl)cc12 | 59 | 1 (≈ 2 µM) | 60 | > 100 | – | 0.25 (≈ 0.499 µM)
28 | Cc1sc(N)nc1-c1c2c(=O)n(C)c(=O)n(CC3CC3)c2nn1Cc1ccnc2ccc(Cl)cc12 | 34 | 8 (≈ 15.7 µM) | 280 | > 100 | – | –
29 | Cn1cc(C#N)nc1-c1c2c(=O)n(CC3CC3)c(=O)n(CC3CC3)c2nn1Cc1ccnc2ccc(Cl)cc12 | – | 2 (≈ 3.7 µM) | 150 | – | <=2 | 2 (≈ 3.7 µM)
30 | Cn1cc(C#N)nc1-c1c2c(=O)n(C3CC3)c(=O)n(CC3CC3)c2nn1Cc1ccnc2ccc(Cl)cc12 | < 14 | 8 (≈ 15.2 µM) | 250 | < 14 | – | 4 (≈ 7.59 µM)
31 | CC(C)n1c(=O)c2c(-c3cncn3C)n(Cc3ccnc4ccc(Cl)cc34)nc2n(CC2CC2)c1=O | 53 | 16 (≈ 31.7 µM) | 220 | 51 | <=2 | 16 (≈ 31.7 µM)
32 | CC(C)Cn1c(=O)n(C)c(=O)c2c(-c3cncn3C)n(Cc3cccc4ccccc34)nc21 | – | 4 (≈ 9.04 µM) | 120 | – | – | –
33 | CC(C)Cn1c(=O)n(C)c(=O)c2c(-c3cncn3C)n(Cc3ccnc4ccc(Cl)cc34)nc21 | 17 | 4 (≈ 8.37 µM) | 170 | > 100 | – | –
34 | Cn1cc(C#N)cc1-c1c2c(=O)n(CCn3cccn3)c(=O)n(CC3CC3)c2nn1Cc1ccnc2ccc(Cl)cc12 | > 100 | 32 (≈ 55.2 µM) | 470 | > 100 | – | 32 (≈ 55.2 µM)
35 | Cc1nc(N)sc1-c1c2c(=O)n(C)c(=O)n(CC3CC3)c2nn1Cc1ccnc2ccc(Cl)cc12 | < 14 | > 32 | 740 | 61 | – | –
36 | CCn1c(=O)c2c(-c3cncn3C)n(Cc3ccnc4ccc(Cl)cc34)nc2n(CC2CC2)c1=O | < 14 | 4 (≈ 8.16 µM) | 72 | 15 | – | 1 (≈ 2.04 µM)
37 | CC(C)Cn1c(=O)n(C)c(=O)c2c(-c3cccn3C)n(Cc3ccnc4ccc(Cl)cc34)nc21 | > 100 | 18 (≈ 37.7 µM) | 260 | > 100 | – | –
38 | Cn1cc(C#N)cc1-c1c2c(=O)n(CC#CCn3ccnc3)c(=O)n(CC3CC3)c2nn1Cc1ccnc2ccc(Cl)cc12 | 41 | 64 (≈ 106 µM) | 260 | > 100 | – | 4 (≈ 6.62 µM)
39 | Cn1cc(C#N)cc1-c1c2c(=O)n(CC#N)c(=O)n(CC3CC3)c2nn1Cc1ccnc2ccc(Cl)cc12 | < 14 | 8 (≈ 15.2 µM) | 55 | 96 | – | 1 (≈ 1.9 µM)
40 | Cn1cc(C#N)cc1-c1c2c(=O)n(C3CC3)c(=O)n(CC3CC3)c2nn1Cc1ccnc2ccc(Cl)cc12 | 30 | 2 (≈ 3.8 µM) | 80 | 33 | – | 0.13 (≈ 0.247 µM)
